Test results reported in PubChem BioAssay.
The source made the active and inactive calls.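 The calls were made as follows: active = potentiation averaged over duplicate wells exceeding buffer-only control mean by more than 3 SD; inactive = the rest.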

target: Potassium voltage-gated channel subfamily KQT member 1 (Homo sapiens) (UniProt P51787); test: enhancement of KCNQ1 channel thallium flux – FluxOR thallium flux, CHO cells, duplicates, confirmation (AID 493007); settings: KCNQ1 cell line, FluxOR thallium flux fluorescence, at 10 µM; active compounds read high, % of reference activator effect, buffer zero;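 as to outcome: cells depolarized by a potassium plus thallium sulfate stimulus after compound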;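 as to potentiation: 0% = buffer-only wells and 100% = R-L3 activator control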
How it was run: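 Assay system: CHO cells carrying KCNQ1 | Controls: Buffer and R-L3 controls | Schedule: FluxOR dye loading 90 min, compound exposure 20 min, room temperature | Read-out: Baseline-normalized fluorescence change, percent of buffer-to-R-L3 range | Replicates: Each compound tested in duplicate | Technique: Kinetic thallium influx fluorescence with FluxOR dye, 10 s baseline, 110 s post-stimulus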

Sequence of Potassium voltage-gated channel subfamily KQT member 1 (Homo sapiens) (P51787 whole entry, looked up): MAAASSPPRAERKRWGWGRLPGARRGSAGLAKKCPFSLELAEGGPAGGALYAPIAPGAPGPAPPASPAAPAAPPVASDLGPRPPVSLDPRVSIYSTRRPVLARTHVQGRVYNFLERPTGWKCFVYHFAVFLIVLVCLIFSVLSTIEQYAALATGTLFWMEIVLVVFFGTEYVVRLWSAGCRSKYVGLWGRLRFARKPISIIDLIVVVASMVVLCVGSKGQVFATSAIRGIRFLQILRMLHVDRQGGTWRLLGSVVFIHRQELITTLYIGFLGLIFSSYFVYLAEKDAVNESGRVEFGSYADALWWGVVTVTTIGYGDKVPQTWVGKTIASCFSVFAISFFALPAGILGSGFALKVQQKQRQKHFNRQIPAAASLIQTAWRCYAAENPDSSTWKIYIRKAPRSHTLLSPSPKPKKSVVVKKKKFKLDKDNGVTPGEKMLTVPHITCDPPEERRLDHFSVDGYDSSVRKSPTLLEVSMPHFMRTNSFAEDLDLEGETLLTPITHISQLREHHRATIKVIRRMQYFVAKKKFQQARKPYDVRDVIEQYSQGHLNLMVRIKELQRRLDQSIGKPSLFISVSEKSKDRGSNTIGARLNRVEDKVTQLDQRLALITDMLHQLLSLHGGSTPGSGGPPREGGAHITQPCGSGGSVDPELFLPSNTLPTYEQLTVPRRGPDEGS

Row | Structure (SMILES) | outcome | potentiation
1 | COc1ccc(OC)c(NC(=S)NC(=O)c2ccc(Br)o2)c1 | inactive | 
2 | Cc1ccc(-c2ccc(/C=C3\C(=O)ON=C3c3ccccc3)o2)c([N+](=O)[O-])c1 |  | 29% (active)
3 | Cc1nc(NC(=S)NC(=O)c2ccccc2)sc1C | inactive | 
4 | CN1CCN(c2ccc(S(=O)(=O)N3CCCCC3)cc2NC(=O)COc2cccc(Cl)c2)CC1 | inactive | 
5 | O=C(NC(=S)Nc1nc2c(s1)CCCC2)c1ccccc1 |  | 26% (active)
6 | Cc1ccc(-n2ncc(C(=O)Nc3cc(Cl)cc(Cl)c3)c2C2CCNCC2)cc1C | inactive | 
7 | CN(CC(=O)NCc1ccccc1Cl)CC(=O)Nc1cccc(F)c1 | inactive | 
8 | CN(C)c1ccnc(N(Cc2ccccc2)Cc2ccccc2)c1C#N | inactive | 
9 | COc1ccc(C2CC(c3c(-c4ccccc4)c4cc(Cl)ccc4[nH]c3=O)=NN2S(C)(=O)=O)cc1OC (stereo not given) | inactive | 
10 | CCCn1c(=O)c(C(=O)NNC(=O)c2ccc(Cl)cc2Cl)c(O)c2ccccc21 |  | 30% (active)
11 | CCC1CCCCN1CCCNC(=O)CSc1nc2nc(C)c(Cc3ccccc3)c(C)n2n1 (stereo not given) | inactive | 
12 | CCOC(=O)C1=C(CC)Nc2ccccc2N=C1NC(=O)CCNC(C)=O | inactive | 
13 | O=C(CCN1Cc2ccccc2C1)c1ccc2c(c1)OCCO2 |  | 45.5% (active)
14 | COc1cc(OC)cc(C(=O)N2CC(=O)Nc3ccccc32)c1 | inactive | 
15 | COc1cc(O)c2c(=O)c(-c3ccc(O[C@@H]4O[C@H](CO)[C@@H](O)[C@H](O)[C@H]4O)cc3)coc2c1 | inactive | 
16 | Cc1ccc(-c2nc(=S)c3c(n2Cc2ccco2)CC(C)(C)OC3)cc1 | inactive | 
17 | COc1ccccc1NC(=O)CC1C(=O)NCCN1C(=O)Nc1ccc(Cl)c(Cl)c1 (stereo not given) |  | 37.5% (active)
18 | CCOC(=O)C(C(=O)OCC)C(C(=O)OCC)N1CCOCC1 (stereo not given) | inactive | 
19 | CCOC(=O)N1CCN(C(=S)NC(=O)c2ccc(F)c(F)c2)CC1 | inactive | 
20 | COC(=O)c1sc(NC(=S)NC(=O)c2cccc(C)c2)nc1C | inactive | 

Row | Structure (SMILES) | outcome | potentiation
21 | COc1ccc(OCCCC(=O)NNC(=O)CCN2CCN(c3ccccc3)CC2)cc1 |  | 19% (active)
22 | S=c1[nH]nc(-c2cccs2)n1/N=C/c1cn(-c2ccccc2)nc1-c1ccccc1 |  | 22% (active)
23 | COc1ccc(NC(=S)NCCC(c2ccccc2)c2ccccc2)c(OC)c1 |  | 72.5% (active)
24 | CCOC(=O)c1[nH]c2cc(OC)c(OC)cc2c1NC(=O)CN(C)C1CCCCC1 |  | 18% (active)
25 | Cc1ccc(C)c(N/C(N)=N/c2nc(C)cc(C)n2)c1 | inactive | 
26 | S=C(N/N=C/c1cccc2ccccc12)Nc1cccc(Cl)c1 |  | 59.5% (active)
27 | CC(=O)Nc1ccc(NC(=O)CSC2=NS(=O)(=O)c3cc(Cl)ccc3N2)cc1 | inactive | 
28 | COc1ccc(-c2nnc(NC(=O)c3ccc(S(=O)(=O)N4CCCc5ccccc54)cc3)o2)cc1 | inactive | 
29 | COc1cc(OC)c(-n2cc(-c3ccc(Cl)cc3)[nH]c2=O)cc1Cl | inactive | 
30 | CCn1c(SCC(=O)Nc2ccccc2F)nnc1-c1cnccn1 | inactive | 
31 | Cc1ccc(CNc2nc3c([nH]2)c(=O)n(C)c(=O)n3C)cc1 | inactive | 
32 | NS(=O)(=O)c1ccc(Sc2ccc3c(c2)CCC3)nc1 |  | 22.5% (active)
33 | COc1nccnc1NS(=O)(=O)c1ccc(NC(=S)NC(=O)c2ccccc2F)cc1 | inactive | 
34 | Cc1ccc(C(=O)CSc2nnc3c4ccccc4nc(C(C)(C)C)n23)cc1 | inactive | 
35 | CC(C)CNC(=S)NC(=O)c1ccc([N+](=O)[O-])cc1 | inactive | 
36 | O=C1C(=O)N(CCCc2ccccc2)c2ccccc21 | inactive | 
37 | O=C(Nc1cccnc1)NC1CCCCC1 | inactive | 
38 | O=C(N/N=C/c1ccc(-c2ccccc2)o1)c1ccccc1O |  | 31% (active)
39 | O=C(Nc1ccccc1Br)c1ccccc1-c1ccccc1 |  | 29.5% (active)
40 | O=C(NC(=S)Nc1ccccc1N1CCOCC1)c1ccc(-c2cc(Cl)ccc2Cl)o1 | inactive | 
